According to article PMC6008205 (Journal of controlled release : official journal of the …, 2018):

Columns and labels:
[1] = Tapping mode AFM analysis of nanodrill size and mechanical stability; conditions: tapping mode AFM on mica under water, 400 µM peptide solution
[2] = ANS spectrofluorimetric analysis of hydrophobic regions; type: physicochemical; conditions: ANS 0.2 µM, CSPNs 2–16 µM, excitation 356 nm; relative to 2F-RT
In short: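 Test peptides were dissolved in water at 2–16 µM, and the ANS probe was added at 0.2 µM. Spectra were read on a fluorescence microplate reader at ambient temperature, with excitation at 356 nm and emission scanned from 380–600 nm. All measurements were done in triplicate and reported as arithmetic mean ± standard deviation.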

[3] = Dynamic light scattering particle size and PDI of CSPNs; type: physicochemical; conditions: DLS in ultrapure water, peptide nanodrills 0.4 mM, triplicate
In short: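 Nanodrills formed spontaneously on vortexing peptide in ultrapure water or PBS pH 7.4. They were measured at 0.4 mM by dynamic light scattering in a quartz cuvette after 2 min equilibration. Measurements were done in triplicate and reported as arithmetic mean ± standard deviation.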

FFF--(RADA)2-Tat [3F-RT]
Aspect ratio by AFM [1]: 6.2±3.9
Nanodrill size (length) by AFM [1]: 105±67 nm
Mean ANS fluorescence intensity compared to 2F-RT [2]: five-fold increase
PDI [3]: 0.434
